Experimental data reported in ChEMBL document CHEMBL4007456, “Heterocyclyl Tetracyclines. 1. 7-Trifluoromethyl-8-Pyrrolidinyltetracyclines: Potent, Broad Spectrum Antibacterial Agents with Enhanced Activity against Pseudomonas aeruginosa” (2017).
Values after ≈ are worked out from the molar mass of the structure shown.

system: Pseudomonas aeruginosa; experiment: Antibacterial activity against Pseudomonas aeruginosa PA1145 in BALB/c mouse model of lung infection administered as iv bid for 2 to 12 hrs of post-infection measured after 24 hrs; format: functional
Outline: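 Female BALB/c mice (18–20 g) infected intranasally with ~2 x 10^7 CFU/mouse P. aeruginosa PA1145 (cystic fibrosis isolate) under light anesthesia. Dosing at 2 and 12 h post-infection, IV (compound, tigecycline, amikacin) or intranasal (tobramycin); n = 6 per group. Lungs harvested 24 h after treatment start, homogenized, plated on MacConkey agar, 37 °C overnight; CFU/g lung; Mann-Whitney vs T = 0 h or 24 h controls.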

SMILES	MIC
CN(C)c1cc(NC(=O)CNC(C)(C)C)c(O)c2c1C[C@H]1C[C@H]3[C@H](N(C)C)C(O)=C(C(N)=O)C(=O)[C@@]3(O)C(O)=C1C2=O [TIGECYCLINE]	16 µg/mL (≈ 27.3 µM)

system: Pseudomonas aeruginosa; experiment: Antibacterial activity against Pseudomonas aeruginosa PA1145 in BALB/c mouse model of lung infection assessed as reduction in log10CFU per gram of lung at 40 mg/kg, iv bid administered 2 to 12 hrs of post-infection measured after 24 hrs relative to untreated control; format: functional
Outline: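 Female BALB/c mice, 18 to 20 g, infected intranasally under light anesthesia with ~ 2 x 10^7 CFU/mouse of P. aeruginosa PA1145 (cystic fibrosis isolate) in 0.05 mL. Treatment at 2 and 12 h post-infection, IV, or intranasally for tobramycin; n = 6 per group. Lungs harvested 24 h after treatment began, homogenized, plated on MacConkey medium, incubated overnight at 37 °C in 5% CO2. CFU per gram lung compared with T = 24 h untreated control.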

SMILES	Activity
CN(C)c1cc(NC(=O)CNC(C)(C)C)c(O)c2c1C[C@H]1C[C@H]3[C@H](N(C)C)C(O)=C(C(N)=O)C(=O)[C@@]3(O)C(O)=C1C2=O [TIGECYCLINE]	4.2 deltalog10CFU

system: Acinetobacter baumannii; experiment: Antibacterial activity against gram-negative Acinetobacter baumannii AB250 by CLSI method; format: functional
Outline: (§1)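 Broth microdilution MIC per CLSI in cation-adjusted Mueller Hinton broth, prepared fresh and held at 4 °C. Defibrinated horse blood added where appropriate. Compounds serially diluted in sterile deionized water. Strains from ATCC unless otherwise noted. Runs accepted when comparator antibiotics fell within QC ranges for ATCC quality control strains.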

SMILES	MIC
CN(C)c1cc(NC(=O)CNC(C)(C)C)c(O)c2c1C[C@H]1C[C@H]3[C@H](N(C)C)C(O)=C(C(N)=O)C(=O)[C@@]3(O)C(O)=C1C2=O [TIGECYCLINE]	8 µg/mL (≈ 13.7 µM)

system: Stenotrophomonas maltophilia; experiment: Antibacterial activity against gram-negative Stenotrophomonas maltophilia SM256 by CLSI method; format: functional; outline: as §1

SMILES	MIC
CN(C)c1cc(NC(=O)CNC(C)(C)C)c(O)c2c1C[C@H]1C[C@H]3[C@H](N(C)C)C(O)=C(C(N)=O)C(=O)[C@@]3(O)C(O)=C1C2=O [TIGECYCLINE]	2 µg/mL (≈ 3.41 µM)

system: Burkholderia cenocepacia; experiment: Antibacterial activity against gram-negative Burkholderia cenocepacia BC240 by CLSI method; format: functional
Outline: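 Defibrinated horse blood added where appropriate. Compounds serially diluted in sterile deionized water. Strains from ATCC unless otherwise noted. Runs accepted when comparator antibiotics fell within QC ranges for ATCC quality control strains.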

SMILES	MIC
CN(C)c1cc(NC(=O)CNC(C)(C)C)c(O)c2c1C[C@H]1C[C@H]3[C@H](N(C)C)C(O)=C(C(N)=O)C(=O)[C@@]3(O)C(O)=C1C2=O [TIGECYCLINE]	16 µg/mL (≈ 27.3 µM)

system: Enterococcus faecalis; experiment: Antibacterial activity against gram-positive Enterococcus faecalis EFs327 harboring tet(M) by CLSI method; format: functional
Outline: (§2)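 CLSI broth microdilution MIC in fresh cation-adjusted Mueller Hinton broth, supplemented with defibrinated horse blood where appropriate. Compounds serially diluted in sterile deionized water. Runs accepted when comparator antibiotics against ATCC quality-control strains fell within recommended ranges.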

SMILES	MIC
CN(C)c1cc(NC(=O)CNC(C)(C)C)c(O)c2c1C[C@H]1C[C@H]3[C@H](N(C)C)C(O)=C(C(N)=O)C(=O)[C@@]3(O)C(O)=C1C2=O [TIGECYCLINE]	0.125 µg/mL (≈ 0.213 µM)

system: Enterococcus faecium; experiment: Antibacterial activity against gram-positive Enterococcus faecium EFm404 harboring tet(M) by CLSI method; format: functional; outline: as §2

SMILES	MIC
CN(C)c1cc(NC(=O)CNC(C)(C)C)c(O)c2c1C[C@H]1C[C@H]3[C@H](N(C)C)C(O)=C(C(N)=O)C(=O)[C@@]3(O)C(O)=C1C2=O [TIGECYCLINE]	0.0312 µg/mL (≈ 0.0533 µM)

system: Klebsiella pneumoniae; experiment: Antibacterial activity against gram-negative Klebsiella pneumoniae KP457 harboring blacTX-M-15 extended spectrum beta-lactamase gene by CLSI method; format: functional; outline: as §2

SMILES	MIC
CN(C)c1cc(NC(=O)CNC(C)(C)C)c(O)c2c1C[C@H]1C[C@H]3[C@H](N(C)C)C(O)=C(C(N)=O)C(=O)[C@@]3(O)C(O)=C1C2=O [TIGECYCLINE]	1 µg/mL (≈ 1.71 µM)

system: Proteus mirabilis; experiment: Antibacterial activity against gram-negative Proteus mirabilis PM385 by CLSI method; format: functional; outline: as §1

SMILES	MIC
CN(C)c1cc(NC(=O)CNC(C)(C)C)c(O)c2c1C[C@H]1C[C@H]3[C@H](N(C)C)C(O)=C(C(N)=O)C(=O)[C@@]3(O)C(O)=C1C2=O [TIGECYCLINE]	4 µg/mL (≈ 6.83 µM)

system: Pseudomonas aeruginosa; experiment: Antibacterial activity against gram-negative Pseudomonas aeruginosa PA555 by CLSI method; format: functional; outline: as §1

SMILES	MIC
CN(C)c1cc(NC(=O)CNC(C)(C)C)c(O)c2c1C[C@H]1C[C@H]3[C@H](N(C)C)C(O)=C(C(N)=O)C(=O)[C@@]3(O)C(O)=C1C2=O [TIGECYCLINE]	16 µg/mL (≈ 27.3 µM)

system: Enterobacter cloacae; experiment: Antibacterial activity against gram-negative Enterobacter cloacae EC1603 harboring tet(A) by CLSI method; format: functional; outline: as §2

SMILES	MIC
CN(C)c1cc(NC(=O)CNC(C)(C)C)c(O)c2c1C[C@H]1C[C@H]3[C@H](N(C)C)C(O)=C(C(N)=O)C(=O)[C@@]3(O)C(O)=C1C2=O [TIGECYCLINE]	4 µg/mL (≈ 6.83 µM)

system: Staphylococcus aureus; experiment: Antibacterial activity against gram-positive Staphylococcus aureus SA101 by CLSI method; format: functional; outline: as §1

SMILES	MIC
CN(C)c1cc(NC(=O)CNC(C)(C)C)c(O)c2c1C[C@H]1C[C@H]3[C@H](N(C)C)C(O)=C(C(N)=O)C(=O)[C@@]3(O)C(O)=C1C2=O [TIGECYCLINE]	0.0625 µg/mL (≈ 0.107 µM)

system: Staphylococcus aureus; experiment: Antibacterial activity against gram-positive Staphylococcus aureus SA161 harboring tet(M) by CLSI method; format: functional; outline: as §2

SMILES	MIC
CN(C)c1cc(NC(=O)CNC(C)(C)C)c(O)c2c1C[C@H]1C[C@H]3[C@H](N(C)C)C(O)=C(C(N)=O)C(=O)[C@@]3(O)C(O)=C1C2=O [TIGECYCLINE]	0.125 µg/mL (≈ 0.213 µM)

system: Staphylococcus aureus; experiment: Antibacterial activity against gram-positive Staphylococcus aureus SA158 harboring tet(K) by CLSI method; format: functional; outline: as §2

SMILES	MIC
CN(C)c1cc(NC(=O)CNC(C)(C)C)c(O)c2c1C[C@H]1C[C@H]3[C@H](N(C)C)C(O)=C(C(N)=O)C(=O)[C@@]3(O)C(O)=C1C2=O [TIGECYCLINE]	0.125 µg/mL (≈ 0.213 µM)

system: Streptococcus pneumoniae; experiment: Antibacterial activity against gram-positive Streptococcus pneumoniae SP160 harboring tet(M) by CLSI method; format: functional; outline: as §2

SMILES	MIC
CN(C)c1cc(NC(=O)CNC(C)(C)C)c(O)c2c1C[C@H]1C[C@H]3[C@H](N(C)C)C(O)=C(C(N)=O)C(=O)[C@@]3(O)C(O)=C1C2=O [TIGECYCLINE]	0.0156 µg/mL (≈ 0.0266 µM)

system: Escherichia coli; experiment: Antibacterial activity against gram-negative Escherichia coli EC107 by CLSI method; format: functional; outline: as §1

SMILES	MIC
CN(C)c1cc(NC(=O)CNC(C)(C)C)c(O)c2c1C[C@H]1C[C@H]3[C@H](N(C)C)C(O)=C(C(N)=O)C(=O)[C@@]3(O)C(O)=C1C2=O [TIGECYCLINE]	0.125 µg/mL (≈ 0.213 µM)

system: Escherichia coli; experiment: Antibacterial activity against gram-negative Escherichia coli EC155 harboring tet(A) by CLSI method; format: functional; outline: as §2

SMILES	MIC
CN(C)c1cc(NC(=O)CNC(C)(C)C)c(O)c2c1C[C@H]1C[C@H]3[C@H](N(C)C)C(O)=C(C(N)=O)C(=O)[C@@]3(O)C(O)=C1C2=O [TIGECYCLINE]	1 µg/mL (≈ 1.71 µM)
